Measured values as given in ChEMBL document CHEMBL1811824, “Synthesis and evaluation of mansonone F derivatives as topoisomerase inhibitors” (Eur J Med Chem, 2011).
The source made the active and inactive calls. The calls are words filed in the database; no cut-off is given here.

How the values were obtained:
[1] = molecular target: T1, DNA topoisomerase 2-alpha (Homo sapiens, UniProt P11388); assay: Inhibition of human topoisomerase 2 alpha-mediated relaxation of supercoiled pBR322 DNA after 30 mins by agarose gel electrophoresis
Outline: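 Compound added at constant solvent volume. Started with 1 U human topo IIα, 30 min at 37 °C. Stopped with sarkosyl/bromophenol blue/glycerol buffer. Read on 1% agarose TAE gel, ethidium-stained, imaged under UV.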

[2] = Antitumor against human CNE2 cells assessed as cell survival after 48 hrs by MTT assay; type: functional, cell-based; settings: CNE-2, 48 h
Outline: (§1)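 1 × 10^4 cells per well plated and left overnight, then exposed to compound at 0–100 μM for 48 h. Per well, 20 μl of 5 mg/ml MTT added, then incubated 4 h at 37 °C. Untransformed MTT removed, formazan dissolved in DMSO, absorbance read at 570 nm, and IC50 derived. Modified Mosmann method.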

[3] = molecular target: Telomerase reverse transcriptase (Homo sapiens) (UniProt O14746); assay: Inhibition of telomerase in human K562 cells at 20 uM using telo TAGGG telomerase PCR ELISA; type: cell-based
Outline: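 TRAP-based kit with non-radioactive ELISA read-out, run on K562 human leukemia cells per the manufacturer's instructions.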

[4] = molecular target: T1, DNA topoisomerase 2-alpha; assay: Ratio IC50 of etoposide to IC50 of compound for human topoisomerase 2 alpha
Outline: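 Human topo IIα relaxation of 0.2 μg pBR322 in Tris pH 8.0 buffer with 5 mM ATP, using 1 U enzyme for 30 min at 37 °C, read on agarose gel.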

[5] = Antitumor against human GLC82 cells assessed as cell survival after 48 hrs by MTT assay; type: functional, cell-based; settings: GLC82, 48 h; outline: as §1
Ehrlich = assay: Inhibition of DNA primase in mouse EAC cells assessed as incorporation of [3H]dATP to […] template at 100 uM after 1 hr by scintillation counting; type: cell-based
Outline: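 DNA primase isolated from Ehrlich ascites carcinoma cells grown in culture.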

[6] = molecular target: T2, DNA topoisomerase 1 (Homo sapiens) (UniProt P11387); assay: Inhibition of human topoisomerase 1-mediated relaxation of supercoiled pBR322 DNA at 250 uM after 30 mins by agarose gel electrophoresis
T2 sequence (whole entry): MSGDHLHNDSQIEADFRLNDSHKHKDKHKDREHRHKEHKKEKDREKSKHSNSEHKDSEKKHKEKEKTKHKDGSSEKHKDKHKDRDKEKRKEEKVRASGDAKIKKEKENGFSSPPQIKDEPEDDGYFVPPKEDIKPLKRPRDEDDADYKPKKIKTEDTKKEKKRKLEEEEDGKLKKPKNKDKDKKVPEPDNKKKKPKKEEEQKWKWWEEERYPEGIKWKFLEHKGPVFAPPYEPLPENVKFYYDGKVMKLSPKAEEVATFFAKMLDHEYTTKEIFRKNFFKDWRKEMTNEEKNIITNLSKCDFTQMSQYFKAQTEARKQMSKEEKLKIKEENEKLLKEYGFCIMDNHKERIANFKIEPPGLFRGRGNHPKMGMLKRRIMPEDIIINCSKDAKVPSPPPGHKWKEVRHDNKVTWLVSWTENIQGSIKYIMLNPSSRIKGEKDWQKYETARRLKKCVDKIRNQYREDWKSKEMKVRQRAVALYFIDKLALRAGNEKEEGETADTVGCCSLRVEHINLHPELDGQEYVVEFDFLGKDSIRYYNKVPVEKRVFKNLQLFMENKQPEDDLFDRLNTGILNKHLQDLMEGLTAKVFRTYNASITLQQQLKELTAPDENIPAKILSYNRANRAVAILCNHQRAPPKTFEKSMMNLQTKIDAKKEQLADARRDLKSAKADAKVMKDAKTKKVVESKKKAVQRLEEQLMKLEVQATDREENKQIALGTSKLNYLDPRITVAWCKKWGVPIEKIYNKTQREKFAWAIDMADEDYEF

T1 sequence (P11388 whole entry): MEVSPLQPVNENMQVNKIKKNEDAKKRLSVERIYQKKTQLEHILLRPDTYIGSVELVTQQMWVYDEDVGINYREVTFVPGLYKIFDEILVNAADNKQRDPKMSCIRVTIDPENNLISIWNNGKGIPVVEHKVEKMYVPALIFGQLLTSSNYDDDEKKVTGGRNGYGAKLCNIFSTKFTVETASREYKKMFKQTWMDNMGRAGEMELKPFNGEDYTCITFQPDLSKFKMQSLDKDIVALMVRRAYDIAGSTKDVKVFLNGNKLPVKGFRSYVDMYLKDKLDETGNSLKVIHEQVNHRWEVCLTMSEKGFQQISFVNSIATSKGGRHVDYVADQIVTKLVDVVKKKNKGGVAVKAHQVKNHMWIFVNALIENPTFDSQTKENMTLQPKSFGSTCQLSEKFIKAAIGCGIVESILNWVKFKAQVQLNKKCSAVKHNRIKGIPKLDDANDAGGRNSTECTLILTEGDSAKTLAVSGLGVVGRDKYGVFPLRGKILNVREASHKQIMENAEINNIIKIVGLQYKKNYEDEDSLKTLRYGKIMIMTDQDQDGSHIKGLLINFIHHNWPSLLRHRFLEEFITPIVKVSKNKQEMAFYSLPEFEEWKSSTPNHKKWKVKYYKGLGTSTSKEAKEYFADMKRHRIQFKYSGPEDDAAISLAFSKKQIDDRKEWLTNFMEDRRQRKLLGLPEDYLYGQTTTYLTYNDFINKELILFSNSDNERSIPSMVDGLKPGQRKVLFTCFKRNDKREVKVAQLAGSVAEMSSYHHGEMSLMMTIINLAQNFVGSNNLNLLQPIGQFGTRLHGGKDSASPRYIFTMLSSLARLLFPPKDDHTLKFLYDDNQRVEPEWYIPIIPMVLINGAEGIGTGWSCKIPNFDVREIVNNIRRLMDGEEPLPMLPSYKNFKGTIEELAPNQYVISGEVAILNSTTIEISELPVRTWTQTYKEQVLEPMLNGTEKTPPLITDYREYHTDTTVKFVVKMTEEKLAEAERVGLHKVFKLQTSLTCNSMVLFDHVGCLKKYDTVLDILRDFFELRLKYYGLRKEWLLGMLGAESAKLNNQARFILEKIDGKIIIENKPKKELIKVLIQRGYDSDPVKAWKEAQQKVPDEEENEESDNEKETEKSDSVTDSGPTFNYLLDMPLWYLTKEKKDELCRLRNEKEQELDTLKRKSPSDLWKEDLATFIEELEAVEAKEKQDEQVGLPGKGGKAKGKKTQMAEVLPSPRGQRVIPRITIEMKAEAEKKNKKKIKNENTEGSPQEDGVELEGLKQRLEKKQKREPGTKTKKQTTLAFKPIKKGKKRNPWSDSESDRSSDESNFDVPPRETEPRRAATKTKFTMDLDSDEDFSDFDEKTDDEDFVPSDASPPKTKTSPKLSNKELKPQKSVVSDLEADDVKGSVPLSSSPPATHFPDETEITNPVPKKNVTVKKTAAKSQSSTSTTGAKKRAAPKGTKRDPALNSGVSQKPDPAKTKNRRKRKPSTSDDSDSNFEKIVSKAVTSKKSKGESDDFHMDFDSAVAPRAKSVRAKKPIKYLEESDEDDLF
Sequence of Telomerase reverse transcriptase (Homo sapiens) (O14746 whole entry): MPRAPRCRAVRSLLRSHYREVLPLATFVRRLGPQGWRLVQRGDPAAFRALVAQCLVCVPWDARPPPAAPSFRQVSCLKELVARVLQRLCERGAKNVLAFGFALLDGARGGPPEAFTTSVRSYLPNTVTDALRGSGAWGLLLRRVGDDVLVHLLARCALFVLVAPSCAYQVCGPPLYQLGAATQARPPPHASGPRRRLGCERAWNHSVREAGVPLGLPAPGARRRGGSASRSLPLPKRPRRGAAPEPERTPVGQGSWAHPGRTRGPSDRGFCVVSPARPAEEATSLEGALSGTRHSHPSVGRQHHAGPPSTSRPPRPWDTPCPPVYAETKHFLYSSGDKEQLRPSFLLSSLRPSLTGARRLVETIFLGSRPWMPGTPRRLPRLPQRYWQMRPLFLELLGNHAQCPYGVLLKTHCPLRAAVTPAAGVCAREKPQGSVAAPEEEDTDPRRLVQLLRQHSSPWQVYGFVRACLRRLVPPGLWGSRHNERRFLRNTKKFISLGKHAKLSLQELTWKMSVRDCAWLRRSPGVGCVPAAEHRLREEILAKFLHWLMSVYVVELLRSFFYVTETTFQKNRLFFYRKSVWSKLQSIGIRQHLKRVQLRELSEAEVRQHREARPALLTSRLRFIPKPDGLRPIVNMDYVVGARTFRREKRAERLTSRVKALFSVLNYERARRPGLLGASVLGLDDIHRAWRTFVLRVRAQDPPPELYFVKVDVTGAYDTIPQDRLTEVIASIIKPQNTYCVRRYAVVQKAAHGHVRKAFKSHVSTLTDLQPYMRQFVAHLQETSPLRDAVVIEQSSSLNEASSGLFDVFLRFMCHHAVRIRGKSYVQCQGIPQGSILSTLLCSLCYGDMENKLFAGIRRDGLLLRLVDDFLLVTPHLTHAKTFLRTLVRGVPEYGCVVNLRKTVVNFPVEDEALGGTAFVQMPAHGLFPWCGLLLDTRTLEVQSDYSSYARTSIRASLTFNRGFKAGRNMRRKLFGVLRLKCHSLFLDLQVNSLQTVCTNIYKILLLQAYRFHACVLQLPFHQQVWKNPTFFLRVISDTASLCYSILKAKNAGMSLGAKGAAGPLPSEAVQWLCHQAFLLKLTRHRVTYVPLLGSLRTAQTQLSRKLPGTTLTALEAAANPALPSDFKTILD

Row | SMILES | IC50 [1] [µM] | IC50 [2] [µM] | inhibition [3] [%] | Ratio IC50 [4] | IC50 [5] [µM] | inhibition (Ehrlich) [%] | inhibition [6]
1 | CC1COC2=CC(=O)C(=O)c3cccc1c32 (stereo unspecified) | 1.88 | 2.05 | 22 | 32 | 1.77 | 29 | inactive
2 | CCCC1=COC2=C(Cl)C(=O)C(=O)c3cccc1c32 | – | 3.93 | – | – | 2.15 | – | Active
3 | O=C1/C(=N\O)C=C2OCCc3cccc1c32 | – | > 50 | – | – | > 50 | – | –
4 | O=C1C(=O)c2cccc3c2C(=C1Cl)OCC3(O)c1ccccc1 (stereo unspecified) | – | 2.87 | – | – | 5.63 | – | Active
5 | O=C1C=C2OCC(O)(c3ccccc3)c3cccc(c32)C1=O (stereo unspecified) | – | 3.18 | – | – | 5.33 | – | Active
6 | CC1=C(OCC(=O)c2ccc(Cl)cc2)c2ccccc2C(=O)C1=O | – | 30.4 | – | – | > 50 | – | –
7 | O=C1C(=O)c2cccc3c2C(=C1Cl)OC=C3c1ccccc1 | – | 33.3 | – | – | 40.2 | – | Active
8 | CCCC1(O)COC2=C(Cl)C(=O)C(=O)c3cccc1c32 (stereo unspecified) | – | 3.59 | – | – | 7.93 | – | Active
9 | COc1ccc(C(=O)COC2=C(C)C(=O)C(=O)c3ccccc32)cc1 | – | 30.4 | – | – | 44.3 | – | –
10 | O=C1C(=O)c2cccc3c2C(=C1Cl)OCC3(O)Cc1ccccc1 (stereo unspecified) | – | 6.34 | – | – | 2.75 | – | Active
11 | CC1(OC(=O)c2ccccc2)COC2=C(Cl)C(=O)C(=O)c3cccc1c32 (stereo unspecified) | – | 8.05 | – | – | 10.8 | – | Active
12 | CC1(O)COC2=C(Cl)C(=O)C(=O)c3cccc1c32 (stereo unspecified) | – | 8.12 | – | – | 11.3 | – | Active
13 | CC[C@@]1(O)C(=O)OCc2c1cc1n(c2=O)Cc2cc3cc(O)ccc3nc2-1 [HYDROXYCAMPTOTHECIN] | – | 1.04 | – | – | 0.23 | – | –
14 | O=C1C(=O)c2cccc3c2C(=C1Cl)OC=C3c1ccc(F)cc1 | – | 27.5 | – | – | 31.3 | – | Active
15 | c1ccc2nc3c(cc4c5c(cccc53)CCO4)nc2c1 | – | > 50 | – | – | > 50 | – | –
16 | O=C1C=C2OCC(O)(Cc3ccccc3)c3cccc(c32)C1=O (stereo unspecified) | 4.88 | 4.47 | – | 12 | 3.82 | – | Active
17 | O=C1C(=O)c2cccc3c2C(=C1Cl)OC=C3Cc1ccccc1 | – | 21.5 | – | – | 21.6 | – | Active

Row | SMILES | IC50 [1] [µM] | IC50 [2] [µM] | inhibition [3] [%] | Ratio IC50 [4] | IC50 [5] [µM] | inhibition (Ehrlich) [%] | inhibition [6]
18 | CC1(O)COC2=CC(=O)C(=O)c3cccc1c32 (stereo unspecified) | – | 17.3 | – | – | 19.2 | – | –
19 | O=C1C=C2OCCc3cccc(c32)/C1=N/O | – | 5.7 | – | – | 42.8 | – | –
20 | O=C1C=C2OC=C(c3ccccc3)c3cccc(c32)C1=O | – | 9.19 | – | – | 3.68 | – | Active
21 | O=C1C=C2OC=C(c3ccc(F)cc3)c3cccc(c32)C1=O | – | 16 | – | – | 3.21 | – | Active
22 | CC1=C(OCC(=O)c2ccc(C)c(C)c2)c2ccccc2C(=O)C1=O | – | > 50 | – | – | > 50 | – | –
23 | c1cc2c3c(cc4nccnc4c3c1)OCC2 | – | > 50 | – | – | > 50 | – | –
24 | CC1=C(OCC#N)c2ccccc2C(=O)C1=O | – | 39.5 | – | – | 39.2 | – | –
25 | C=CCC1=COC2=C(Cl)C(=O)C(=O)c3cccc1c32 | 1.54 | 5.2 | – | 39 | 3.77 | – | Active
26 | O=C1C=C2OCCc3cccc(c32)C1=O | – | 4.83 | – | – | 5.32 | – | –
27 | CC1=COC2=C(C)C(=O)C(=O)c3c(C)ccc1c32 [MANSONONE F] | – | 27.3 | – | – | 15.5 | – | Active
28 | C=CCOC1=C(C)C(=O)C(=O)c2ccccc21 | – | > 50 | – | – | > 50 | – | –
29 | c1ccc(-c2nc3cc4c5c(cccc5c3o2)CCO4)cc1 | – | > 50 | – | – | > 50 | – | –
30 | CC(=O)COC1=C(C)C(=O)C(=O)c2ccccc21 | – | > 50 | – | – | > 50 | – | –
31 | O=C1C=C2OC=C(Cc3ccccc3)c3cccc(c32)C1=O | – | 6.52 | – | – | 2.88 | – | Active
32 | O=C1C=C2OCC(O)(c3ccc(F)cc3)c3cccc(c32)C1=O (stereo unspecified) | – | 9.76 | – | – | 6.63 | – | Active
33 | C=CCC1(O)COC2=C(Cl)C(=O)C(=O)c3cccc1c32 (stereo unspecified) | – | 3.54 | – | – | 5.33 | – | Active
34 | O=C1C(=O)c2cccc3c2C(=C1Cl)OCC3(O)c1ccc(F)cc1 (stereo unspecified) | – | 13.5 | – | – | 9.74 | – | Active
